The values below come from PMC11144404 (Drug Design, Development and Therapy, 2024).

Structures are written as SMILES.

Data set [1] can be described thus: Steady-state plasma pharmacokinetics of HCTZ alone or with henagliflozin. Type of data set: in vivo, human.
For data set [2], the system named is healthy Chinese volunteers. The experiment in a line: Safety and tolerability. Type of data set: in vivo, human. Conditions: per treatment period. An outline of the steps:
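12 enrolled healthy Chinese men aged 18–40 y with BMI 19–26 kg/m2. All had normal blood chemistry, haematology, urinalysis, vital signs and hepatitis/HIV serology, and stopped interfering medications 4 weeks before the study. Treatment-emergent adverse events were recorded as events and subjects for each treatment period (multiple-dose monotherapy with each drug, then co-administration). Drug relatedness was assessed.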

Data set [3] is described as follows: Steady-state plasma pharmacokinetics of henagliflozin alone or with HCTZ. The data set is classed as in vivo, human.
For data set [4] the following is noted: 2.5 mg dose group; cited from earlier work.
For data set [5], the system named is healthy subjects and patients with T2DM. The following applies: cited from earlier work.

As for `NS(=O)(=O)c1cc2c(cc1Cl)NCNS2(=O)=O` [HCTZ, Hydrochlorothiazide], the “90% CI of ratio of geometric means (combination: monotherapy) for AUCτ,ss” value in data set [1] (HCTZ, compared with bioequivalence interval) is given as “within the bioequivalence interval of 0.80–1.25”. In addition, the “Decrease of Css,max by co-administration” value in data set [1] (co-administration with henagliflozin vs HCTZ alone) is reported as 19.41%. Besides, in data set [2] (of 12 subjects), the “All TEAEs, number of subjects” value is given as 11; the “Diarrhea, number of subjects” value is 2(2); the “Drug-related TEAEs, number of subjects” value stood at 11; the “Eczema, number of subjects” value is given as 0(0). In data set [2] (of 12 subjects), the “Subjects reporting TEAEs” value came out at 91.7% and the “Thirst, number of subjects” value was 10(10).
As for `CCOc1ccc(Cc2cc([C@@]34OC[C@@](CO)(O3)[C@@H](O)[C@H](O)[C@H]4O)ccc2Cl)cc1F` [Henagliflozin], in data set [3] (co-administration with HCTZ vs henagliflozin alone), the “Increase of Css,max by co-administration” value was 24.32%. Moreover, the “90% CI of ratio of geometric means (combination: monotherapy) for AUCτ,ss” value in data set [3] (henagliflozin, compared with bioequivalence interval) is “fell between 0.80 and 1.25”. For the same compound, in data set [2] (of 12 subjects), the “All TEAEs, number of subjects” value was 4(4); the “Diarrhea, number of subjects” value is recorded as 2(2); the “Dizziness, number of subjects” value is 1(1); the “Eczema, number of subjects” value is on record as 1(1). The “Subjects reporting TEAEs” value in data set [2] (of 12 subjects) was determined as 33.3%. Moreover, in data set [2] (of 12 subjects, listed as henagliflozin), the “All TEAEs, number of subjects” value is recorded as 4. Also, in data set [2] (figure in brackets), the “All TEAEs, number of events” value is listed as “four” and the “Drug-related TEAEs, number of events” value is listed as “all TEAEs were considered to be related to henagliflozin”. Also, in data set [4], the “Difference in AUC0-24h and Cmax between males and females” value was “no statistical difference”. In data set [5] (5–20 mg dosing range, healthy subjects and patients with T2DM), the “Benefit of 20 mg group compared with 5 mg and 10 mg groups (PK/PD)” value is reported as “no significant benefit”. Also, in data set [5] (healthy people), the “Effect on blood glucose, blood electrolytes, or blood pressure” value is “no effect”.
